Assays:
[1] = target: T1, Urease subunit alpha/Urease subunit beta (Helicobacter pylori (strain ATCC 700392 / 26695) (Campylobacterpylori), UniProt P69996); assay: Inhibition of Helicobacter pylori ATCC 43504 urease assessed as reduction in ammonia production using urea as substrate preincubated for 1.5 hrs under cell free condition by indophenol method; format: protein-complex assay, Helicobacter pylori NCTC 11637 = CCUG 17874 = ATCC 43504
In short: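 Crude urease from H. pylori ATCC 43504 grown 24 h at 37 °C, micro-aerobic, in Brucella broth with 10% sheep blood. Cells were PBS-washed, frozen at −80 °C, sonicated with protease inhibitors, centrifuged, desalted on G-25 and kept in 50% glycerol at 4 °C. Enzyme (10U) was preincubated with compound 1.5 h at room temperature. Ammonia was read by the indophenol method.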

[2] = target: T1, Urease subunit alpha/Urease subunit beta; assay: Mixed-type inhibition of Helicobacter pylori ATCC 43504 urease assessed as enzyme-inhibitor complex using urea as substrate preincubated for 1.5 hrs; format: protein-complex assay, Helicobacter pylori NCTC 11637 = CCUG 17874 = ATCC 43504
In short: (§1)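 Ammonia production rate measured by the indophenol method over a urea concentration gradient at each fixed inhibitor concentration. Inhibition type was assigned by nonlinear fitting to the general kinetic equation. Ki and Ki' were taken as the X-axis intercepts of linear fits of the fitted parameters against inhibitor concentration.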

[3] = target: T1, Urease subunit alpha/Urease subunit beta; assay: Mixed-type inhibition of Helicobacter pylori ATCC 43504 urease assessed as enzyme-substrate-inhibitor complex using urea as substrate preincubated for 1.5 hrs; format: protein-complex assay, Helicobacter pylori NCTC 11637 = CCUG 17874 = ATCC 43504; in short: as §1
[4] = target: T2, Urease subunit alpha/Urease subunit beta (Helicobacter pylori (strain ATCC 700392 / 26695) (Campylobacterpylori)) (UniProt P69996+P14916); assay: Ratio of IC50 for inhibition of urease in Helicobacter pylori ATCC 43504 intact cells to IC50 for inhibition of Helicobacter pylori ATCC 43504 urease under cell free condition; details: Helicobacter pylori NCTC 11637 = CCUG 17874 = ATCC 43504
T2 sequence (P14916 whole entry, looked up): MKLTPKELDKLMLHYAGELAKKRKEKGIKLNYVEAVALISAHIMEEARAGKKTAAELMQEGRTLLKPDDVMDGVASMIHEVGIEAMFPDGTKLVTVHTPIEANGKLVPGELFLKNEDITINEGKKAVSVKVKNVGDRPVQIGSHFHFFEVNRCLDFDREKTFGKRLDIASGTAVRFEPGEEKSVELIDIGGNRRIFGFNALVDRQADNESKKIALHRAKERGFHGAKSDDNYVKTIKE
T2 sequence (P69996 whole entry, looked up): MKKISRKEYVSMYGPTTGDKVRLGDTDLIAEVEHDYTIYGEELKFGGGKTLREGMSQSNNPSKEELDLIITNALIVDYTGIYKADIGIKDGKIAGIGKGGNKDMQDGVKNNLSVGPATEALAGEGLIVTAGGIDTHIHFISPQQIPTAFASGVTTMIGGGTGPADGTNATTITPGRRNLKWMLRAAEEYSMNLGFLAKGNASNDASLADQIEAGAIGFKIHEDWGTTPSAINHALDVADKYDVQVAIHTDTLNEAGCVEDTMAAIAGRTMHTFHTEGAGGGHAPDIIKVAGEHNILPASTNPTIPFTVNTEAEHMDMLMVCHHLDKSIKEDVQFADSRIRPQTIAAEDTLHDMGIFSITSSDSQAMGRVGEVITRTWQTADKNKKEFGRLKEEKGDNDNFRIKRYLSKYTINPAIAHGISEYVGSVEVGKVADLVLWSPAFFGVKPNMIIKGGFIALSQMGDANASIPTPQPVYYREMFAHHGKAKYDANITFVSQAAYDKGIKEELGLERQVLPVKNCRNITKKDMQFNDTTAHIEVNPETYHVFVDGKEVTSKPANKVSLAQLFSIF

[5] = target: T2, Urease subunit alpha/Urease subunit beta (Helicobacter pylori (strain ATCC 700392 / 26695) (Campylobacterpylori)); assay: (§2) Inhibition of urease in Helicobacter pylori ATCC 43504 assessed as reduction in ammonia production using urea as substrate preincubated for 1.5 hrs by indophenol method; format: protein-complex assay; details: Helicobacter pylori NCTC 11637 = CCUG 17874 = ATCC 43504
In short: (§3)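 Crude urease from sonicated H. pylori cells (grown 24 h, 37 °C, microaerobic, Brucella broth + 10% sheep blood), PBS-washed, frozen at –80 °C, desalted on Sephadex G-25, stored in 50% glycerol at 4 °C; 10U enzyme preincubated with compound 1.5 h at room temperature; ammonia measured by Weatherburn indophenol method.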

[6] = target: T1, Urease subunit alpha/Urease subunit beta; assay: as §2; format: protein-complex assay, Helicobacter pylori NCTC 11637 = CCUG 17874 = ATCC 43504; in short: as §3
[7] = target: T2, Urease subunit alpha/Urease subunit beta (Helicobacter pylori (strain ATCC 700392 / 26695) (Campylobacterpylori)); assay: Potency index, ratio of acetohydroxamic acid IC50 to compound IC50 for inhibition of urease in Helicobacter pylori ATCC 43504; format: protein-complex assay; details: Helicobacter pylori NCTC 11637 = CCUG 17874 = ATCC 43504
[8] = target: T2, Urease subunit alpha/Urease subunit beta (Helicobacter pylori (strain ATCC 700392 / 26695) (Campylobacterpylori)); assay: Potency index, ratio of acetohydroxamic acid IC50 to compound IC50 for inhibition of Helicobacter pylori ATCC 43504 urease; format: protein-complex assay; details: Helicobacter pylori NCTC 11637 = CCUG 17874 = ATCC 43504

T1 sequence (P69996 whole entry): as the sequence (P69996 whole entry, looked up) above
T1 sequence (P14916 whole entry, further chain): as the sequence (P14916 whole entry, looked up) above

Structure (SMILES) | IC50 [1] | further results
O=C(CCOc1ccc(F)cc1)NO | 1.13 µM | –
O=C(CCOc1ccc(Cl)cc1)NO | 0.44 µM | Ki [2]: 0.043 µM; Ki [3]: 0.054 µM; Ratio IC50 [4]: 14 to 24; inhibition [5]: Dose-dependent effect; IC50 [6]: 8.2 µM
O=C(CCOc1cc(F)cc(F)c1)NO | 5.09 µM | –
O=C(COc1cc(F)cc(F)c1)NO | 205 µM | –
O=C(COc1ccc(Br)cc1)NO | 5.35 µM | –
Cc1cc(C)cc(OCC(=O)NO)c1 | 41.9 µM | –
O=C(COc1ccc(F)cc1)NO | 18.9 µM | –
O=C(COc1cccc([N+](=O)[O-])c1)NO | 94.7 µM | –
O=C(CCOc1ccc(Br)cc1)NO | 0.86 µM | Ratio IC50 [4]: 14 to 24; inhibition [5]: Dose-dependent effect; IC50 [6]: 16.3 µM
Cc1cccc(OCCC(=O)NO)c1 | 3.38 µM | –
O=C(CCOc1cc(Cl)ccc1Cl)NO | 13.1 µM | –
Cc1ccccc1OCC(=O)NO | 154 µM | –
Cc1cccc(OCC(=O)NO)c1 | 85.1 µM | –
Cc1ccccc1OCCC(=O)NO | 6.74 µM | –
Cc1ccc(OCC(=O)NO)cc1 | 57.1 µM | –
O=C(COc1cccc(F)c1)NO | 27 µM | –
O=C(COc1ccccc1)NO | 131 µM | –
O=C(COc1ccc([N+](=O)[O-])cc1)NO | 62.1 µM | –
O=C(COc1ccccc1[N+](=O)[O-])NO | 144 µM | –

Structure (SMILES) | IC50 [1] | further results
O=C(COc1ccc(Cl)cc1)NO | 1.26 µM | –
O=C(COc1cc(Cl)cc(Cl)c1)NO | 3.22 µM | –
COc1ccc(OCC(=O)NO)cc1 | 49.5 µM | –
O=C(CCOc1ccccc1)NO | 4.18 µM | –
O=C(CCOc1cccc(F)c1)NO | 2.05 µM | –
O=C(COc1cccc(Cl)c1)NO | 10.4 µM | –
O=C(COc1cc(Cl)ccc1Cl)NO | 9.02 µM | –
O=C(COc1ccc(Cl)cc1Cl)NO | 0.83 µM | Ratio IC50 [4]: 14 to 24; inhibition [5]: Dose-dependent effect; IC50 [6]: 21.4 µM
O=C(CCOc1cccc(Cl)c1)NO | 1.23 µM | –
O=C(COc1ccccc1Cl)NO | 78.5 µM | –
O=C(COc1cccc(Cl)c1Cl)NO | 179 µM | –
O=C(COc1ccc(Cl)c(Cl)c1)NO | 0.52 µM | Ratio IC50 [4]: 14 to 24; inhibition [5]: Dose-dependent effect; IC50 [6]: 12.8 µM
Cc1cc(C)cc(OCCC(=O)NO)c1 | 10.4 µM | –
O=C(COc1c(Cl)cccc1Cl)NO | 353 µM | –
Cc1ccc(OCCC(=O)NO)cc1 | 1.38 µM | –
O=C(COc1ccccc1F)NO | 121 µM | –
O=C(CCOc1ccc(Cl)c(Cl)c1)NO | 0.061 µM | Ratio IC50 [7]: > 120; Ratio IC50 [8]: > 450; Ratio IC50 [4]: 14 to 24; inhibition [5]: Dose-dependent effect; IC50 [6]: 0.89 µM
COc1ccc(OCCC(=O)NO)cc1 | 8.35 µM | –

— ChEMBL document CHEMBL4229433, “The synthesis and evaluation of phenoxyacylhydroxamic acids as potential agents for Helicobacter pylori infections” (Bioorg Med Chem, 2018)
